Assay [1] deals with T1, Estrogen receptor beta (Homo sapiens, UniProt Q92731). Briefly: Percent inhibition of 0.30 nM estradiol activity on estrogen receptor beta in MCF-7-2a cells at 10 uM. It counts as cell-based. The note with it: in the assay text read “U-2 OS cells” for “MCF-7-2a cells”. In a few lines:
(§1)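 Antagonist mode used U-2 OS cells transiently co-transfected with pSG5-ERβ FL and (ERE)2luc+ in charcoal-stripped medium. Compounds at 10^-5 to 10^-13 M were co-incubated with E2 at 3.0 × 10^-10 M for 21 h. Luciferase luminescence was normalised to crystal-violet cell mass, in triplicate, and reported as % inhibition of the E2 signal.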

Assay [2] has as its target T1, Estrogen receptor beta. The experiment in a line: Percent activation of estrogen receptor beta in luciferase assay at 10 uM. The essentials:
(§2)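 U-2 OS cells grown in charcoal-treated FCS medium were transiently co-transfected with pSG5-ERβ FL (0.05 µg) and (ERE)2luc+ reporter (5 µg) using Fugene6, then pooled and reseeded. Compounds were added at 10^-5 to 10^-10 M in 0.1% DMSO for 21 h. Luciferase RLU was normalised to crystal-violet cell mass, in triplicate, and expressed as % of the E2 plateau.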

Assay [3] deals with T2, Estrogen receptor (Homo sapiens, UniProt P03372).
T2 sequence (P03372 whole entry): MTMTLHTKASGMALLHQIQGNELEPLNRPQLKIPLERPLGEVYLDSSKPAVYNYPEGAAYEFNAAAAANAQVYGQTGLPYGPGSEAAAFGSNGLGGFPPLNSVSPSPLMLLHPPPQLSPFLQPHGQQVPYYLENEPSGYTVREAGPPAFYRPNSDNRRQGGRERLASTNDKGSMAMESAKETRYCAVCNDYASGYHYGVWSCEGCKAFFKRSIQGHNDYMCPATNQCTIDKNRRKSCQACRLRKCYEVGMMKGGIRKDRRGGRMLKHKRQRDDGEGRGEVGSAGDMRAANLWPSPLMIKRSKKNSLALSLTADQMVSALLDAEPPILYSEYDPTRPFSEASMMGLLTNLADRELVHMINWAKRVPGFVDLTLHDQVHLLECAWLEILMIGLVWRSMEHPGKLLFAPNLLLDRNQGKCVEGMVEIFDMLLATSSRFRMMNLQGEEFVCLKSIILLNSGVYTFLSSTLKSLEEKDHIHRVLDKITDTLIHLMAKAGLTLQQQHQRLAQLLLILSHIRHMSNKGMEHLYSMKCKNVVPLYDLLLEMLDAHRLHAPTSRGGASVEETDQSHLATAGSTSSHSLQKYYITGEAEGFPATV
The experiment in a line: Effective concentration against estrogen receptor alpha of MCF-7-2a cells.

For assay [4], the target named is T1, Estrogen receptor beta. Briefly: Effective concentration against estrogen receptor beta of […]. In a few lines:
as §2

Assay [5] addresses T1, Estrogen receptor beta. The experiment in a line: Percent inhibition of 0.30 nM estradiol activity on estrogen receptor beta in U-2 OS cells at 10 uM.
In assay [6] the target is T1, Estrogen receptor beta. Briefly: Inhibition of estrogen receptor beta at 10 uM.
In assay [7] the target is T2, Estrogen receptor. Briefly: Inhibition of estrogen receptor alpha in MCF-7-2a cells at 10 uM. It counts as cell-based.
Assay [8] addresses T1, Estrogen receptor beta. Briefly: Inhibition of estrogen receptor beta in […] at 10 uM. The class given is cell-based. The essentials: as §1

pEC50, pIC50: −log10 of the molar value.

T1 sequence (Q92731 whole entry): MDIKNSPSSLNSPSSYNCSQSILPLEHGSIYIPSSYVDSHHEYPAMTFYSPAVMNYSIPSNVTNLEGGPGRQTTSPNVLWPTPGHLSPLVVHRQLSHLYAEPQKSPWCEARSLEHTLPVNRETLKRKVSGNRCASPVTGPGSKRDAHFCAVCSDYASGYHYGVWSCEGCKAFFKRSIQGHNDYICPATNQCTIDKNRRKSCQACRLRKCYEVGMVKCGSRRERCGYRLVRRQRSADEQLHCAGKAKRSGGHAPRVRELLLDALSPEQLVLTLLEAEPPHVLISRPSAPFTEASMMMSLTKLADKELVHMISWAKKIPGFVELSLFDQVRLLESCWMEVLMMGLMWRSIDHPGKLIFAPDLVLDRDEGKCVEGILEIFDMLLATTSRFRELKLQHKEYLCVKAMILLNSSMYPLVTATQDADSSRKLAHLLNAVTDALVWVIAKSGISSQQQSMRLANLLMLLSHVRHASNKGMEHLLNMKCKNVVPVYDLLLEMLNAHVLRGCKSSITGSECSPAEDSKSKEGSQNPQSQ

Broadly, the inhibition is the relative decrease from the control value, in per cent. By pEC50 is commonly meant −log10 of the EC50, conventionally taken in molar units. Read a low pEC50 as a large EC50. In assay [1], `Oc1cc(Cl)c([C@@H]2N=CN[C@@H]2c2ccc(OCCN3CCCCC3)cc2Cl)c(Cl)c1` registered an inhibition of 0%. The same compound gave an Activation in assay [2] of 103%. The figures for the pEC50 in assay [3] and in assay [4] were 7.07 and 6.40, respectively.

What is called pIC50 is the negative decadic logarithm of the IC50, by convention in mol/L. Higher therefore signals a small IC50. In the case of `CCC1=N[C@H](c2ccc(OCCN3CCCCC3)cc2)[C@H](c2ccc(O)cc2)N1`, the inhibition in assay [5] is 57%. In assay [2], this compound displayed an Activation of 95%. The values for the pIC50 in assay [6] and in assay [7] were 5.05 and 7.42, respectively. This compound showed a pEC50 in assay [4] of 6.30.

`CCC1=N[C@H](c2ccc(OCCN3CCCCC3)cc2Cl)[C@H](c2ccc(O)cc2Cl)N1`: the inhibition in assay [5] was 75%. In assay [2], this compound returned an Activation of 92%. Further, the pIC50 in assay [8] is 5.22. The same compound showed a pEC50 in assay [4] of 5.55.

With `Oc1ccc([C@@H]2N=CN[C@@H]2c2ccc(OCCN3CCCC3)cc2Cl)c(Cl)c1`, the inhibition in assay [1] is 30%. The same compound came in with an Activation in assay [2] of 105%. Besides, the pEC50 was 5.74 in assay [3] and 6.33 in assay [4].

For `CN(C)CCOc1ccc([C@H]2N=CN[C@H]2c2ccc(O)cc2Cl)c(Cl)c1`, the inhibition in assay [1] was 4%. The compound further came in with an Activation in assay [2] of 75%.

In turn, `CN(C)CCOc1ccc([C@H]2N=CN[C@H]2c2ccc(O)cc2)cc1` yielded an inhibition in assay [1] of 0%. The compound also displayed an Activation in assay [2] of 36%. Moreover, the negative-log EC50 (pEC50) in assay [3] was 5.46.

On to `Oc1ccc([C@@H]2N=CN[C@@H]2c2ccc(OCCN3CCCCC3)cc2Cl)c(Cl)c1`, for which, in assay [1], the inhibition was 0%. The compound also registered an Activation in assay [2] of 60%. In addition, the pEC50 in assay [3] was 5.77; in assay [4], 6.22.

`Oc1ccc([C@@H]2N=CN[C@@H]2c2ccc(OCCN3CCCCC3)cc2)cc1` yielded an inhibition in assay [1] of 12%. The same compound returned an Activation in assay [2] of 26%.

In the case of `CN(C)CCOc1ccc([C@H]2NC=N[C@H]2c2ccc(O)cc2Cl)c(Cl)c1`, the pEC50 in assay [3] was 5.82; in assay [4], 5.45.

(Values after ChEMBL document CHEMBL1145175, “Investigations on the effects of basic side chains on the hormonal profile of (4R,5S)/(4S,5R)-4,5-bis(4-hydroxyphenyl)-2-imidazolines” (J Med Chem, 2005).)
